ChEMBL document CHEMBL3407438, “Discovery of potent, orally bioavailable, small-molecule inhibitors of WNT signaling from a cell-based pathway screen” (J Med Chem, 2015)

How the values were obtained:
[1] = target: Cytochrome P450 2C9 (Homo sapiens, UniProt P11712); assay: Inhibition of CYP2C9 (unknown origin); type: ADME; details: human
[2] = target: Cytochrome P450 3A4 (Homo sapiens, UniProt P08684); assay: Inhibition of CYP3A4 (unknown origin); type: ADME; details: human
[3] = Volume of distribution at steady state in NMRI mouse at 0.2 mg/kg, iv; type: ADME, organism-based; set-up: dose 0.2 mg/kg, route intravenous; details: in vivo, read-out: Vdss
In short: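 Female NMRI mice (n = 5) given a single iv bolus (0.2 mg/kg per compound) or oral gavage (0.5 mg/kg per compound) as a cassette, in DMSO/PEG 200/water. Serial retro-orbital blood was drawn under isoflurane from 3 animals per route at 0.1 (iv), 0.25 (po), 0.5, 1, 2, 4 and 6 h. Plasma was quantified by LC–MS/MS.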

[4] = AUC in Wistar rat at 0.5 mg/kg, po; type: ADME, organism-based; set-up: dose 0.5 mg/kg, route oral; details: plasma
In short: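 Male Wistar rats (n = 6) received cassette dosing, either iv bolus at 0.2 mg/kg or oral gavage at 0.5 mg/kg per compound, in DMSO/PEG 200/water. Plasma levels were measured by UPLC–MS/MS.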

[5] = target: T1, Poly [ADP-ribose] polymerase tankyrase-2 (Homo sapiens, UniProt Q9H2K2); assay: Inhibition of GST-tagged TNKS2 (873 to 1166 aa) (unknown origin) after 90 mins by HTRF assay
T1 sequence (Q9H2K2 whole entry): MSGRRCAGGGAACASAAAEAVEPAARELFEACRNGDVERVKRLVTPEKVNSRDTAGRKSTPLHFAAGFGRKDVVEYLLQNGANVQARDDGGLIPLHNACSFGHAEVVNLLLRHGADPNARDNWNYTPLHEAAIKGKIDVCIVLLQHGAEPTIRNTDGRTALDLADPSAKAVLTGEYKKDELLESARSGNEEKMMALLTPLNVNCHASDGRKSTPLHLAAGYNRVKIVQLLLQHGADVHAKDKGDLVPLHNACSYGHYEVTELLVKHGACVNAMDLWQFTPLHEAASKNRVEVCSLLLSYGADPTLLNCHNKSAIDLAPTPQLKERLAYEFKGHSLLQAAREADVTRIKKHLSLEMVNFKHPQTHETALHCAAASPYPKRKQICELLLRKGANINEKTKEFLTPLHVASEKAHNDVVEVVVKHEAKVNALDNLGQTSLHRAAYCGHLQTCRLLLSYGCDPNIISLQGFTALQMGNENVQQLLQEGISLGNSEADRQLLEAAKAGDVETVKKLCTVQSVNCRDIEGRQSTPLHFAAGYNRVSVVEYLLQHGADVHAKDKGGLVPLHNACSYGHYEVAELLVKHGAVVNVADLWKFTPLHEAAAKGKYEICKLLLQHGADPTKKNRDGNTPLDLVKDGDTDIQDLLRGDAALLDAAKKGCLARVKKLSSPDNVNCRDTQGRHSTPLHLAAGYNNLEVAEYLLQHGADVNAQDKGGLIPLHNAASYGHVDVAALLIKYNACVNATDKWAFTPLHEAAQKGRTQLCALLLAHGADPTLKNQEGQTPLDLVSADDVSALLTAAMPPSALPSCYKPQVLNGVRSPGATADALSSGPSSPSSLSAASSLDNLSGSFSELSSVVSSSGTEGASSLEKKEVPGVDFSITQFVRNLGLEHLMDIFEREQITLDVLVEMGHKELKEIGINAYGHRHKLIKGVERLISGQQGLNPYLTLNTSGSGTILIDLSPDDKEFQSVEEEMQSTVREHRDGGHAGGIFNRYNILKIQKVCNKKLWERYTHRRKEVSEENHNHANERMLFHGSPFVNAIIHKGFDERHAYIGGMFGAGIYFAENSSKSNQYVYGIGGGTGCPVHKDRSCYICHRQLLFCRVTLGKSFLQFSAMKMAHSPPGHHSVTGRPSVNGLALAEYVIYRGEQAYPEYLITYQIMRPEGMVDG

[6] = target: T2, Poly [ADP-ribose] polymerase tankyrase-1 (Homo sapiens, UniProt O95271); assay: Inhibition of GST-tagged TNKS1 (1023 to 1327 aa) (unknown origin) after 90 mins by HTRF assay
T2 sequence (O95271 whole entry): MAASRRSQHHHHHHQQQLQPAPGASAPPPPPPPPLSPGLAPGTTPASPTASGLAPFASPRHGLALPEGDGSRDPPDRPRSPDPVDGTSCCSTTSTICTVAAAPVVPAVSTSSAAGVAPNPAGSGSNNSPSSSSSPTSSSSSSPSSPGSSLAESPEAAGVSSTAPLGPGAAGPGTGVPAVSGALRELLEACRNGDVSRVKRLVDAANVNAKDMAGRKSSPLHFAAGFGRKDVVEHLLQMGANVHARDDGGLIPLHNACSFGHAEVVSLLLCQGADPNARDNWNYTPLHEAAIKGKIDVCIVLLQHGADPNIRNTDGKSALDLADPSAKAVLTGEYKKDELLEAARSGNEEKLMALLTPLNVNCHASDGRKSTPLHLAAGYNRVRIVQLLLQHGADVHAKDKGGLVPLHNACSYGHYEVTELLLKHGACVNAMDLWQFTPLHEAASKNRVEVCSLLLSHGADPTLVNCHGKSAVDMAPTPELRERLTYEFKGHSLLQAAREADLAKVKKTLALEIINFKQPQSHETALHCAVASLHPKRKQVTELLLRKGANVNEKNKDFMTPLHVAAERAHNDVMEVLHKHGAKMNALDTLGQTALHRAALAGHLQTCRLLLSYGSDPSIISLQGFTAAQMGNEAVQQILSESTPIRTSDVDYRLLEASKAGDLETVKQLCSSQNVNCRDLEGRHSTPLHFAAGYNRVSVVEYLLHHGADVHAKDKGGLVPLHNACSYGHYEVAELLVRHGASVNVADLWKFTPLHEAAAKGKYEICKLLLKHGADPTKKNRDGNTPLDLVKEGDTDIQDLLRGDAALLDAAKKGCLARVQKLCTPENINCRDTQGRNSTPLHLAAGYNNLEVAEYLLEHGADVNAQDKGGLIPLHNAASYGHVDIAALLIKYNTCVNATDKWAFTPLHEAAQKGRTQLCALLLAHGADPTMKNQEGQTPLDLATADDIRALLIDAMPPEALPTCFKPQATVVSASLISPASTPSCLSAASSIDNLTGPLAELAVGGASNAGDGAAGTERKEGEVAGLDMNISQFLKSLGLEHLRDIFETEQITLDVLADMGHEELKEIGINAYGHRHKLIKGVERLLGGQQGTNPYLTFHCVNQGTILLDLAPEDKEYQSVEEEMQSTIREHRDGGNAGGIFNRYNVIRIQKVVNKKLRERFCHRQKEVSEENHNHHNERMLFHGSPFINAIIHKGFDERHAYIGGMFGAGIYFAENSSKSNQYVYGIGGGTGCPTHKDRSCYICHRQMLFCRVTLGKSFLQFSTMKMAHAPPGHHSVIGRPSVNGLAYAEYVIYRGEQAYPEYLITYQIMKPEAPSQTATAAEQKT

Chain of Cytochrome P450 3A4 (P08684 whole entry): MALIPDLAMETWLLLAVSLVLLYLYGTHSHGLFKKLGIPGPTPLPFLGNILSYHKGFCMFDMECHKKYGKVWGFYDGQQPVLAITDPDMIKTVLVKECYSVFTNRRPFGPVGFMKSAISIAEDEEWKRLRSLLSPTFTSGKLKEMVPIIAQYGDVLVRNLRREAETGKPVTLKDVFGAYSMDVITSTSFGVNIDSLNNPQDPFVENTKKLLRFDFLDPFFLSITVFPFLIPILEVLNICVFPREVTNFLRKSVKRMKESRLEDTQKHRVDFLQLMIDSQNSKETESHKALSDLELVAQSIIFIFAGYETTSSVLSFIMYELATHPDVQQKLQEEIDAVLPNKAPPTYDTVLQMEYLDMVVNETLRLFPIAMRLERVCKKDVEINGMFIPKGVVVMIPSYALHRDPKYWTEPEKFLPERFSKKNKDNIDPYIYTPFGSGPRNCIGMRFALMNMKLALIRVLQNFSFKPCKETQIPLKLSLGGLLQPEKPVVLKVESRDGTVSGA
Chain of Cytochrome P450 2C9 (P11712 whole entry): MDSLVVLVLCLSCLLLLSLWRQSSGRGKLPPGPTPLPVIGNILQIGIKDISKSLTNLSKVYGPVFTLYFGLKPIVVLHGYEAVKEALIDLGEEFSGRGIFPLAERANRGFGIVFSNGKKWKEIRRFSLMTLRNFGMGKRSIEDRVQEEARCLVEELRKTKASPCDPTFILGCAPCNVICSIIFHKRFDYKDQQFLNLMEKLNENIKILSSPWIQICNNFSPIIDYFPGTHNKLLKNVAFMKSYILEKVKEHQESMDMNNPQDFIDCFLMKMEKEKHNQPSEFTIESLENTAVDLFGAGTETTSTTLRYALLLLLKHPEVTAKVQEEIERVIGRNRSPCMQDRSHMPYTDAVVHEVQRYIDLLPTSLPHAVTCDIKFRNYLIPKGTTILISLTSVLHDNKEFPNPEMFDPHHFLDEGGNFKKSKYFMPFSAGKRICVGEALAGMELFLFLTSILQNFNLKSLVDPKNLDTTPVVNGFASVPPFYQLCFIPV

Cn1cc(-c2ccc(-c3cncc(Cl)c3N3CCC4(CCNC4=O)CC3)cc2)cn1
inhibition (INH) [1]: Not Active | inhibition (INH) [2]: Not Active | Vd [3]: 1.1 L/kg | AUC [4]: 288 ng·h/mL | IC50 [5]: 15 µM | IC50 [6]: > 10 µM
